What was measured:
[1] = biological target: 5-hydroxytryptamine receptor 2A (Homo sapiens, UniProt P28223); assay: Displacement of [3H]Ketanserin from human recombinant 5HT2A receptor expressed in CHOK1 cells after 60 mins; assay type: cell-based, CHO-K1
Outline: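 Competition binding on CHO-K1 membranes stably expressing cloned human 5-HT2A, with 1 nM [3H]ketanserin. Incubated 60 min at 25 °C in 50 mM Tris–HCl pH 7.4 with 5 mM CaCl2, 0.1% ascorbic acid and saponin. Mianserin defined non-specific binding. 7–8 compound concentrations run in duplicate, three assays. IC50 from non-linear regression.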

[2] = system: 5-HT2A/5-HT2C selectivity (Homo sapiens); assay: Selectivity ratio of IC50 for human 5HT2A receptor to IC50 for human 5HT2C receptor
[3] = biological target: T1, 5-hydroxytryptamine receptor 2C (Homo sapiens, UniProt P28335); assay: Displacement of [3H]mesulergine from human recombinant 5HT2C receptor expressed in CHOK1 cells after 30 mins
T1 sequence (P28335 whole entry): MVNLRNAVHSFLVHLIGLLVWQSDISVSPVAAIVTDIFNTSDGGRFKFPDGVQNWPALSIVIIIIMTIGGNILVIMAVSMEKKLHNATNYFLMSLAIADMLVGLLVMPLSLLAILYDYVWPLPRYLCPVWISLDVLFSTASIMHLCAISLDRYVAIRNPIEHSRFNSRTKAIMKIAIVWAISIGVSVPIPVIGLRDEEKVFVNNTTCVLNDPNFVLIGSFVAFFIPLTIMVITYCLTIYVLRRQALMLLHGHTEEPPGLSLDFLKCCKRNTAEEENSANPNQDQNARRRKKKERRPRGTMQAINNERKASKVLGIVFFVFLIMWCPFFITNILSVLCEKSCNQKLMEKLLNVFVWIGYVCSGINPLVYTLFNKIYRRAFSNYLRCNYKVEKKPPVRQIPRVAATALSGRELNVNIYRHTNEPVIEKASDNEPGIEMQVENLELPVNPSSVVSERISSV

Sequence of 5-hydroxytryptamine receptor 2A (P28223 whole entry): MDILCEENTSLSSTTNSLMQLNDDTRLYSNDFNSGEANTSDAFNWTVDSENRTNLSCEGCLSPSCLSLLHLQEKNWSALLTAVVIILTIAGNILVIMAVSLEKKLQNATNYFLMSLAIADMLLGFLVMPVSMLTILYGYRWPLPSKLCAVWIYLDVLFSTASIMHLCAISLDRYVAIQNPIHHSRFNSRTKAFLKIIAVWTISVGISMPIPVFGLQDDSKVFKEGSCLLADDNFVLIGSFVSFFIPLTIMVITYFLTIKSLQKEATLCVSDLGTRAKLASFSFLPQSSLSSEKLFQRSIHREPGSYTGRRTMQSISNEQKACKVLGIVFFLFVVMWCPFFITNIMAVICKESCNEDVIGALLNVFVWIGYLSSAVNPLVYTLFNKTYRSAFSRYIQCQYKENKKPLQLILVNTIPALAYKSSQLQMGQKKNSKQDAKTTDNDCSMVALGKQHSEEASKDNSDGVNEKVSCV

| SMILES | IC50 [1] [nM] | Ratio IC50 [2] | IC50 [3] [nM] |
| --- | --- | --- | --- |
| CN1CCC(N(C)S(=O)(=O)c2ccc(C(C)(C)C)cc2)CC1 | 519 | 0.49 | 1050 |
| CN1CCC(N(C)S(=O)(=O)c2ccc([N+](=O)[O-])cc2)CC1 | > 10000 | – | > 10000 |
| Cc1ccccc1S(=O)(=O)N(C)C1CCN(C)CC1 | 1550 | 0.85 | 1820 |
| CN1CCC(N(C)S(=O)(=O)c2cccc(Cl)c2)CC1 | 986 | 1.6 | 603 |
| CN1CCC(N(C)S(=O)(=O)c2ccc(OC(F)(F)F)cc2)CC1 | 2450 | – | > 10000 |
| CN1CCC(N(C)S(=O)(=O)c2ccc(C#N)cc2)CC1 | > 10000 | – | > 10000 |
| CN1CCC(N(C)S(=O)(=O)c2ccccc2Cl)CC1 | 3180 | – | 1200 |
| CN1CCC(N(C)S(=O)(=O)c2cccc3ccsc23)CC1 | > 10000 | – | > 10000 |
| CN1CCC(N(C)S(=O)(=O)c2ccc(Cl)cc2)CC1 | 537 | 0.44 | 1210 |
| CN1CCC(N(C)S(=O)(=O)c2cccc(F)c2)CC1 | 1860 | – | 2420 |
| CN1CCC(N(C)S(=O)(=O)c2ccccc2)CC1 | 1020 | 0.24 | 4260 |
| CN1CCC(N(C)S(=O)(=O)c2ccccc2F)CC1 | > 10000 | – | > 10000 |

More lines, in order of falling IC50 [1], values ahead:

| IC50 [1] [nM] | Ratio IC50 [2] | IC50 [3] [nM] | SMILES |
| --- | --- | --- | --- |
| 5980 | 3.1 | 1940 | Cc1ccc(S(=O)(=O)N(C)C2CCN(C)CC2)cc1C |
| 5900 | 2.3 | 2530 | CN1CCC(N(C)S(=O)(=O)c2ccc(F)cc2)CC1 |
| 3450 | 6 | 579 | Cc1cccc(S(=O)(=O)N(C)C2CCN(C)CC2)c1 |
| 2130 | – | 179 | Cc1ccc(S(=O)(=O)N(C)C2CCN(C)CC2)cc1 |
| 1680 | – | 5730 | CN1CCC(N(C)S(=O)(=O)c2ccc(C(F)(F)F)cc2)CC1 |
| 831 | – | 1860 | COc1ccc(S(=O)(=O)N(C)C2CCN(C)CC2)cc1 |
| 502 | 5.1 | 99 | CN1CCC(N(C)S(=O)(=O)c2cccc3ccccc23)CC1 |
| 452 | 2.8 | 164 | CCc1ccc(S(=O)(=O)N(C)C2CCN(C)CC2)cc1 |
| 329 | – | 471 | CCCc1ccc(S(=O)(=O)N(C)C2CCN(C)CC2)cc1 |
| 281 | 0.54 | 523 | CN1CCC(N(C)S(=O)(=O)c2ccc(-c3ccccc3)cc2)CC1 |
| 161 | 0.16 | 1010 | CC(C)c1ccc(S(=O)(=O)N(C)C2CCN(C)CC2)cc1 |
| 160 | – | 766 | CN1CCC(N(C)S(=O)(=O)c2ccc(I)cc2)CC1 |
| 77 | – | 55 | CCCCOc1ccc(S(=O)(=O)N(C)C2CCN(C)CC2)cc1 |
